Screens: PubChem, several laboratories
Sampled rows, rich in hits. Any-hit rate of the full collection: about 11%.
G6PDH counter: counter-screen for G6PDH assay hits: L. mesenteroides G6PDH inhibition. Purified L. mesenteroides G6PDH, diaphorase/resazurin coupled fluorescence, 45 min. inhibition, % at 5 µM. 200,000 compounds, 0.12% hits. AID 1020
Diaph act CS: counter-screen for diaphorase-based assays: diaphorase activators and chemical reducers. Diaphorase/resazurin coupled assay, resorufin fluorescence, 16 min; stronger effect = higher value; 1 = vehicle wells, 0 = NADH-free wells. activation factor at 20 µM. 190,000 compounds, 0.005% hits. AID 1229;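 active = diaphorase activity raised at least twofold by the compound at 20 µM; inactive = activation factor below 2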
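System – purified diaphorase enzyme from Clostridium kluyveri · Input – enzyme 0.07 U/mL final · Also added – final NADH 0.114 mM, resazurin 0.1 mM · Measured by – fluorescence of resorufin, 544 nm excitation, 590 nm emission · Timing – 16 min enzyme reaction, ambient temperature · Measure – resorufin increase flagging diaphorase activators or reducers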
L major viab: reduces viability of Leishmania major promastigotes; resazurin fluorescence viability; inhibition, % at 10 µM; 200,000 compounds, 9% hits; AID 1063;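 note: promastigotes grown with compound for 44 hours at 28 °C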
Diaphorase inh: inhibits diaphorase or chemically oxidizes, flagging diaphorase assay artifacts | 190,000 compounds, 0.69% hits | diaphorase resazurin-to-resorufin fluorescence, NADH, 16 min; bacterial (C. kluyveri) enzyme, not human | AID 1217 | inhibition, % at 20 µM;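 active = primary screen inhibition at 20 µM above a set limit, cut at about 50% in these data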
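System: Bacterial diaphorase enzyme (C. kluyveri) | Incubation: 16-min room-temperature incubation before reading | Benchmarks: No-NADH positive control and DMSO neutral control | Measured by: Resorufin fluorescence 544/590 nm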
WT yeast gro inh: growth inhibition of WT yeast, mitochondrial fusion screen | 190,000 compounds, 2.1% hits | mitochondrial fusion phenotypic screen, WT strain | inhibition, % at 10 µM | AID 1362; in the data active = inhibition above about 58%; tested in S. cerevisiae
A number is an active result; n = inactive; x = not tested or not shown. Cut-off read from the data, not from the text of the source, unless noted: active = inhibition above about 50%; inactive = the rest.

SMILES	G6PDH counter	Diaph act CS	L major viab	Diaphorase inh	WT yeast gro inh
Cc1ccccc1OCc1nc2ccccc2c(=O)n1/N=C/c1c[nH]c2ccccc12	n	n	n	n	n
COc1ccc(NCN2C(=O)C3C4C=CC(C4)C3C2=O)cc1 (configuration not stated)	n	n	n	n	n
Cc1ccc(NC(=O)c2ccc(NCCCN3CCC(C)CC3)c([N+](=O)[O-])c2)cc1F	n	n	84.0	n	n
CCc1cc(C(=O)N=Nc2c(O)[nH]c3c(Br)cc(Br)cc23)c2ccccc2n1	n	n	n	n	n
NC(=O)c1ccsc1NC(=O)c1ccc(N2CCCC2=O)cc1	n	n	n	n	n
COc1ccc2nc(NC(=O)CN(c3ccc(C)cc3)S(=O)(=O)c3c(C)nn(C)c3C)sc2c1	n	n	80	n	69
Cc1cc(C)c2nc(NNC(=O)c3ccc(S(=O)(=O)N4CCc5ccccc5C4)cc3)sc2c1	n	n	99	n	n
O=C(NCc1cccc(F)c1)C1CCN(C(=O)c2sccc2-n2cccc2)CC1	n	n	n	n	n
COc1ccc(N2CCN(C(=S)NCCc3ccccc3)CC2)cc1	x	x	n	x	x
COc1ccccc1/C=C\C=N\n1c(-c2ccc(Cl)cc2Cl)n[nH]c1=S	n	n	n	n	65
COc1ccc(NC(C)C(=O)N/N=C/c2ccc([N+](=O)[O-])s2)cc1 (configuration not stated)	n	n	100	n	n
CCN(CC)S(=O)(=O)c1ccc(Cl)c(C(=O)OC)c1	n	n	61	n	n
Fc1ccc(-c2nn(-c3ccccc3)cc2CNCc2ccccc2)cc1	n	n	80	n	n
Cc1cccc(NC(=O)c2cc3cc([N+](=O)[O-])ccc3s2)n1	n	n	n	n	n
Cc1ccc2nc(Cl)c(CNCc3ccccc3)cc2c1	n	n	n	n	n
Fc1cccc(C2NC(=S)NC3=C2N2CCC3CC2)c1 (configuration not stated)	n	n	n	n	n
CC(C)CC(=O)/C(=C\c1ccc(Cl)cc1Cl)n1cncn1	n	n	100	n	n
CC(NC(=O)COC(=O)[C@@H]1CCCN1S(=O)(=O)c1ccccc1F)C12CC3CC(CC(C3)C1)C2 (some centres not stated)	n	n	95.6	n	n
O=C(c1ccc(Cl)cc1)C1CCCN(Cc2cnn(-c3ccccc3)c2)C1 (configuration not stated)	n	n	84.2	n	n
COc1ccc(/C=N/NC(=O)c2ccncc2)cc1CSc1nc2ccccc2s1	n	n	n	n	n
O=C(CNc1cccc2ccccc12)N/N=C/C(Br)=C/c1ccccc1	n	n	n	n	72
Cc1ccc(NC(=S)NCc2ccc3c(c2)cc(C)n3C)c(C)c1	n	n	n	n	n
Cc1ccc(-c2nc3ncccc3o2)cc1NC(=O)c1cccnc1	n	x	n	x	n
Cc1cc(-c2csc(NC(=O)c3ccc(=O)[nH]c3)n2)c(C)n1Cc1ccccc1	n	n	n	n	n
COCCNC(=O)/C(C#N)=C/c1ccc(OCc2ccccc2)cc1	n	n	n	n	n
SMILES	G6PDH counter	Diaph act CS	L major viab	Diaphorase inh	WT yeast gro inh
CCCn1c(N)cc(=O)n(CCC)c1=O	n	n	n	n	n
c1ccc2c(-c3nc(C4CCCCC4)no3)cc(-c3ccncc3)nc2c1	n	n	n	n	n
Cn1c(=O)c2c(nc(NCCCN3CCOCC3)n2Cc2ccc(Cl)cc2)n(C)c1=O	n	n	58	n	x
COc1ccc(-c2nc(C)ncc2N=Nc2ccccc2)cc1	n	n	n	n	98.5
O=c1ccccn1Cc1c(Cl)cccc1Cl	n	n	n	n	73
CN(C)C(=S)Nc1ccc([N+](=O)[O-])cc1	n	n	n	n	n
O=C(CNCc1ccccc1Cl)Nc1ccccc1N1CCCCC1	n	n	n	n	80
Nc1ccc2oc3ccccc3c2c1	n	n	n	n	n
CC(=O)N1CCN(CC(O)COc2ccc(OCc3ccccc3)cc2)CC1 (configuration not stated)	n	n	n	n	n
CCCNC(=O)COC(=O)CCC(=O)c1cccs1	n	n	57	n	n
COc1cc(Cl)c(C)cc1NC(=O)CN(C)Cc1cccc(OC)c1OC	n	n	n	n	59.2
CCCn1nnc(NC(=O)c2ccc(-c3cccc(Cl)c3)o2)n1	n	n	77	n	74
COc1cc(NC(=S)NN2CCN(C)CC2)cc(OC)c1	n	n	n	n	n
